Source: article PMC11986672 (RSC Medicinal Chemistry, 2025)
Where “and” joins values, the source holds several entries; their conditions need not be identical. Equal values may be shown once. Where a name gives a salt, the structure may show the parent alone. Read-outs that look alike come from different tables or passages of the source.

Key:
[1] = test system: human endometrial cancer (HEC1A) cells; test: MTT cytotoxicity assay, HEC1A; format: cell-based; conditions: for IC50: 48 h; for Selectivity ratio: IC50 MAD11 divided by IC50 HEC1A; for times more potent than BH10: HEC1A IC50 compared with BH10
Procedure, shortened: (§1)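 HEC1A (5000/well) and MAD11 (2500/well) cells were seeded and held overnight at 37 °C. Test compound was reconstituted in DMSO and serially diluted in medium to final 160, 80, 40, 20, 10, 5, 2.5 and 1.25 μM, in triplicate, with matched DMSO in all wells. After 48 h, MTT was added for 3 h, formazan solubilised (4 mM HCl, 0.1% NP-40, isopropanol) and absorbance read at 590/620 nm. IC50 was taken against vehicle controls; selectivity = MAD11 IC50 / HEC1A IC50.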

[2] = test system: noncancerous human endometrial stromal (MAD11) cells; test: MTT cytotoxicity assay, MAD11; format: cell-based; conditions: MAD11, 48 h, read-out: MAD11 IC50
Procedure, shortened: as §1

[3] = Homo sapiens, HEC-1-A, read-out: HEC1A IC50, MTT cell viability, 48 h, n = 3 biological repeats
[4] = read-out: HEC1A IC50, MTT cell viability, n = 3 biological repeats

SMILES	IC50 [1, 3]	IC50 [2]	Selectivity ratio [1]	times more potent than BH10 [1]	IC50 ([1]; Homo sapiens, HEC-1-A, read-out: HEC1A IC50)	IC50 [1, 4]
O=C1C=C(NCCN2CCOCC2)C(=O)c2ccccc21 [Compound 5, 2-((2-Morpholinoethyl)amino)naphthalene-1,4-dione]	> 40 µM	> 40 µM				
O=C1C=C(NCCCN2CCOCC2)C(=O)c2ccccc21 [Compound 6, 2-((3-Morpholinopropyl)amino)-[1,4]-naphthoquinone]	> 40 µM	> 40 µM				
O=C1C=C(NCCCN2CCCCC2)C(=O)c2ccccc21 [Compound 7, 2-((3-(Piperidin-1-yl)propyl)amino)-[1,4]-naphthoquinone]	17.2 µM	> 40 µM	>2.32			
O=C1C(Br)=C(NCCN2CCOCC2)C(=O)c2ccccc21 [Compound 8, 2-Bromo-3-((2-(4-morpholinyl)ethyl)amino)-[1,4]-naphthoquinone]	9.55 µM	20.5 µM	2.15			
O=C1C(Br)=C(NCCCN2CCOCC2)C(=O)c2ccccc21 [Compound 9, 2-Bromo-3-((3-morpholinopropyl)amino)-[1,4]-naphthoquinone]	4.16 µM	12.1 µM	2.90			
O=C1C(Br)=C(NCCCN2CCCCC2)C(=O)c2ccccc21 [Compound 10, 2-Bromo-3-((3-(piperidin-1-yl)propyl)amino)-[1,4]-naphthoquinone]	1.24 µM	3.27 µM	2.64			
CC1=C(NCCN2CCOCC2)C(=O)c2ccccc2C1=O [Compound 11, 2-Methyl-3-((2-(4-morpholinyl)ethyl)amino)-[1,4]-naphthoquinone]	> 40 µM	> 40 µM				
CN(C)CCNC1=C(Cl)C(=O)c2ccccc2C1=O [Compound 12, 2-Chloro-3-((2-(dimethylamino)ethyl)amino)-[1,4]-naphthoquinone]	1.57 µM	2.87 µM	1.83			
O=C1C(Cl)=C(NCCN2CCCC2)C(=O)c2ccccc21 [Compound 13, 2-Chloro-3-((2-(1-pyrrolidinyl)ethyl)amino)-[1,4]-naphthoquinone]	1.29 µM	2.38 µM	1.84	~8 times		
O=C1C(Cl)=C(NCCN2CCCCCC2)C(=O)c2ccccc21 [Compound 15, 2-((2-(Azepan-1-yl)ethyl)amino)-3-chloro-[1,4]-naphthoquinone]	1.29 µM	2.38 µM	1.84	~8 times		
O=C1C(Cl)=C(NCCCl)C(=O)c2ccccc21 [Compound 16, 2-Chloro-3-((2-chloroethyl)amino)-[1,4]-naphthoquinone]		12.1 µM	2.14		5.65 µM	
O=C1C(Cl)=C(NCCN2CCN(C3=C(Cl)C(=O)c4ccccc4C3=O)CC2)C(=O)c2ccccc21 [Compound 18, 2-Chloro-3-(4-(2-((3-chloro-1,4-dioxo-1,4-dihydronaphthalen-2-yl)amino)ethyl)piperazin-1-yl)-[1,4]-naphthoquinone]	2.91 µM	3.4 µM	1.17	3.5 times		
O=C1C(Cl)=C(NCCc2c[nH]c3ccccc23)C(=O)c2ccccc21 [Compound 19, 2-((2-(1H-Indol-3-yl)ethyl)amino)-3-chloronaphthalene-1,4-dione]	18.6 µM	40.3 µM	2.24			
O=C1C(Cl)=C(NCCCN2CCOCC2)C(=O)c2ccccc21 [Compound 20, 2-Chloro-3-((3-morpholinopropyl)amino)naphthalene-1,4-dione]	6.41 µM	21.9 µM	3.42			
CN(C)CCCNC1=C(Cl)C(=O)c2ccccc2C1=O [Compound 22, 2-Chloro-3-((3-(dimethylamino)propyl)amino)naphthalene-1,4-dione]	2.36 µM	5.27 µM	2.23			
CCCCNC1=C(Cl)C(=O)c2ccccc2C1=O [Compound 23, 2-(Butylamino)-3-chloro-[1,4]-naphthoquinone]	32 µM	> 40 µM	>1.25			
C#CCNC1=C(Cl)C(=O)c2ccccc2C1=O [Compound 24, 2-Chloro-3-(prop-2-yn-1-ylamino)naphthalene-1,4-dione]	21.9 µM	22.4 µM	1.02			
CCOC(=O)CNC1=C(Cl)C(=O)c2ccccc2C1=O [Compound 25, Ethyl (3-chloro-1,4-dioxo-1,4-dihydronaphthalen-2-yl)glycinate]	20 µM	20.1 µM	1.00			

SMILES	IC50 [1, 3]	IC50 [2]	Selectivity ratio [1]	times more potent than BH10 [1]	IC50 ([1]; Homo sapiens, HEC-1-A, read-out: HEC1A IC50)	IC50 [1, 4]
COC(=O)[C@H](Cc1c[nH]c2ccccc12)NC1=C(Cl)C(=O)c2ccccc2C1=O [Compound 26, Methyl (3-chloro-1,4-dioxo-1,4-dihydronaphthalen-2-yl)-L-tryptophanate]	> 40 µM	> 40 µM				
COC(=O)[C@H](Cc1ccccc1)NC1=C(Cl)C(=O)c2ccccc2C1=O [Compound 27, Methyl (3-chloro-1,4-dioxo-1,4-dihydronaphthalen-2-yl)-L-phenylalaninate]	> 40 µM	> 40 µM				
O=C1C(Cl)=C(NCCN2CCNCC2)C(=O)c2ccccc21 [Compound 29, 2-Chloro-3-((2-(1-piperazinyl)ethyl)amino)-[1,4]-naphthoquinone salt]	4.68 µM	11.5 µM	2.45	2.2 times		
COC(=O)[C@H](CCCCN)NC1=C(Cl)C(=O)c2ccccc2C1=O [Compound 30, Methyl (3-chloro-1,4-dioxo-1,4-dihydronaphthalen-2-yl)-L-lysinate]	38 µM	> 40 µM				
O=C1C(Cl)=C(NCc2cn(-c3ccccc3)nn2)C(=O)c2ccccc21 [Compound 31, 2-Chloro-3-(((1-phenyl-1H-1,2,3-triazol-4-yl)methyl)amino)naphthalene-1,4-dione]	19.5 µM	34 µM	1.74			
O=C(O)c1ccc(-n2cc(CNC3=C(Cl)C(=O)c4ccccc4C3=O)nn2)cc1 [Compound 32, 4-(4-(((3-Chloro-1,4-dioxo-1,4-dihydronaphthalen-2-yl)amino)methyl)-1H-1,2,3-triazol-1-yl)benzoic acid]	> 40 µM	> 40 µM				
CCOC(=O)c1ccc(-n2cc(CNC3=C(Cl)C(=O)c4ccccc4C3=O)nn2)cc1 [Compound 33, Ethyl 4-(4-(((3-chloro-1,4-dioxo-1,4-dihydronaphthalen-2-yl)amino)methyl)-1H-1,2,3-triazol-1-yl)benzoate]	11.1 µM	21.3 µM	1.92			
CC(=O)NC1=C(NCCCN2CCCCC2)C(=O)c2ccccc2C1=O [Compound 39, N-(1,4-Dioxo-3-((3-(piperidin-1-yl)propyl)amino)-1,4-dihydronaphthalen-2-yl)acetamide]	26 µM	> 40 µM				26 µM
CCC(=O)NC1=C(NCCCN2CCCCC2)C(=O)c2ccccc2C1=O [Compound 40, N-(1,4-Dioxo-3-((3-(piperidin-1-yl)propyl)amino)-1,4-dihydronaphthalen-2-yl)propionamide]	14 µM	38.2 µM	2.70			14.1 µM
CCCC(=O)NC1=C(NCCCN2CCCCC2)C(=O)c2ccccc2C1=O [Compound 41, N-(1,4-Dioxo-3-((3-(piperidin-1-yl)propyl)amino)-1,4-dihydronaphthalen-2-yl)butyramide]	15 µM	> 40 µM				
CCCCC(=O)NC1=C(NCCCN2CCCCC2)C(=O)c2ccccc2C1=O [Compound 42, N-(1,4-Dioxo-3-((3-(piperidin-1-yl)propyl)amino)-1,4-dihydronaphthalen-2-yl)pentanamide]	15 µM	> 40 µM				
CC(=O)NC1=C(NCCN2CCOCC2)C(=O)c2ccccc2C1=O [Compound 43, N-(3-((2-Morpholinoethyl)amino)-1,4-dioxo-1,4-dihydronaphthalen-2-yl)acetamide]	> 40 µM	> 40 µM				
CCc1nc2c(n1CCCN1CCCCC1)C(=O)c1ccccc1C2=O [Compound 45, 2-Ethyl-1-(3-(piperidin-1-yl)propyl)-1H-naphtho[2,3-d]imidazole-4,9-dione]	12 µM	35 µM	2.92			
CCCc1nc2c(n1CCCN1CCCCC1)C(=O)c1ccccc1C2=O [Compound 46, 1-(3-(Piperidin-1-yl)propyl)-2-propyl-1H-naphtho[2,3-d]imidazole-4,9-dione]	19 µM	> 40 µM				
CCCCc1nc2c(n1CCCN1CCCCC1)C(=O)c1ccccc1C2=O [Compound 47, 2-Butyl-1-(3-(piperidin-1-yl)propyl)-1H-naphtho[2,3-d]imidazole-4,9-dione]	14 µM	24 µM	1.80			
Cc1nc2c(n1CCN1CCOCC1)C(=O)c1ccccc1C2=O [Compound 48, 2-Methyl-1-(2-morpholinoethyl)-1H-naphtho[2,3-d]imidazole-4,9-dione]	> 40 µM	> 40 µM				
O=C(Cc1ccccc1)NC1=C(NCCCN2CCCCC2)C(=O)c2ccccc2C1=O [Compound 50, N-(1,4-Dioxo-3-((3-(piperidin-1-yl)propyl)amino)-1,4-dihydronaphthalen-2-yl)-2-phenylacetamide]	8.8 µM	39 µM	4.4 and 4.43			
